The source of these data is ChEMBL document CHEMBL2057154, “Discovery and optimization of novel purines as potent and selective CB2 agonists” (Bioorg Med Chem Lett, 2012).

Converted amounts (≈) assume the structure as drawn. The source made the active and inactive calls. No cut-off for these calls is given here.

The subject of data set [1] is Rattus norvegicus. Description: Analgesic activity in monoiodoacetic acid rat model of osteoarthritic pain assessed as decrease in pain at 3 mg/kg, po measured after 29 days relative to control. It counts as functional, organism-based. Set-up: dose 3 mg/kg.
Data set [2] deals with T1, Cannabinoid receptor 2 (Homo sapiens, UniProt P34972). Description: Agonist activity at human CB2 receptor expressed in CHO cells assessed as [35S]-GTPgammaS binding preincubated for 25 mins measured after 30 mins by scintillation proximity assay. The format is functional, cell-based. A general note: GTPγS resists hydrolysis and so accumulates on activated G proteins.
T1 sequence (P34972 whole entry): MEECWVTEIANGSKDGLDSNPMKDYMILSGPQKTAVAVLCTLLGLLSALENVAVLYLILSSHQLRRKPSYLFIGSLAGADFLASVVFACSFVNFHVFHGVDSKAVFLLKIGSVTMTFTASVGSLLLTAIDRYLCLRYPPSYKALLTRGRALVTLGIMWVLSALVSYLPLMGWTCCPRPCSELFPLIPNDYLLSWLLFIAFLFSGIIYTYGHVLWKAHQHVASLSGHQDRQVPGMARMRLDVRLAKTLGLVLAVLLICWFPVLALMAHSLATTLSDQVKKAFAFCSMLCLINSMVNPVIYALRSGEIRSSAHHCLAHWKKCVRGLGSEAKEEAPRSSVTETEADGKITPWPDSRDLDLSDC

The target in data set [3] is T1, Cannabinoid receptor 2. Kind of data set: Agonist activity at human CB2 receptor expressed in CHO cells assessed as [35S]-GTPgammaS binding preincubated for 25 mins measured after 30 mins by scintillation proximity assay relative to control. The format is functional, cell-based.
The target of data set [4] is T2, Cannabinoid receptor 1 (Homo sapiens, UniProt P21554). Description: Agonist activity at human CB1 receptor expressed in CHO cells assessed as [35S]-GTPgammaS binding preincubated for 25 mins measured after 30 mins by scintillation proximity assay relative to control. It counts as functional, cell-based.
T2 sequence (P21554 whole entry): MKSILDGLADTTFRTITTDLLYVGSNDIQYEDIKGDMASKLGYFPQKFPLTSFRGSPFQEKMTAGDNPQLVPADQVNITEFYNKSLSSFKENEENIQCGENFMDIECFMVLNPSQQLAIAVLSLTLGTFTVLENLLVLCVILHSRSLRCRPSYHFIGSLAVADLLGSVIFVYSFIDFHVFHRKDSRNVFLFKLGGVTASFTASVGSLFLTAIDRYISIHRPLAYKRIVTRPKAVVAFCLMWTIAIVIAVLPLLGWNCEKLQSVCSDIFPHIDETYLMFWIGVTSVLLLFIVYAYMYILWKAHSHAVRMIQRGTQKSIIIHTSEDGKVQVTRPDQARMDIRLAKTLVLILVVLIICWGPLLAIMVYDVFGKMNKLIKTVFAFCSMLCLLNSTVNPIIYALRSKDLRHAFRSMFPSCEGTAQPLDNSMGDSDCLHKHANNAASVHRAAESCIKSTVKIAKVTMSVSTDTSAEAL
Data set [5] concerns the target T2, Cannabinoid receptor 1. Description: Agonist activity at human CB1 receptor expressed in CHO cells assessed as [35S]-GTPgammaS binding preincubated for 25 mins measured after 30 mins by scintillation proximity assay. It counts as functional, cell-based.
Data set [6] in a line: Dissociation constant, pKa of the compound. It counts as physicochemical.
Data set [7] in a line: Drug metabolism in dog liver microsomes at 4 uM after 30 mins by LC-ESI/MS analysis. It counts as ADME, Canis lupus familiaris, Microsome. The following applies: read-out: Drug metabolism. For orientation: Microsomes from liver hold many membrane-bound enzymes, among them those of drug oxidation.
Data set [8] in a line: Drug metabolism in rat liver microsomes at 4 uM after 30 mins by LC-ESI/MS analysis. The format is ADME, Microsome. The following applies: read-out: Drug metabolism.
A short description of data set [9]: Drug metabolism in human liver microsomes at 4 uM after 30 mins by LC-ESI/MS analysis. The format is ADME, Microsome. The note with it: read-out: Drug metabolism.
The test system of data set [10] is Rattus norvegicus. Description: Analgesic activity in monoiodoacetic acid rat model of osteoarthritic pain assessed as decrease in pain at 10 mg/kg, po pretreated with CB2 antagonist SR144528 at 3 mg/kg, ip administered 30 mins prior to compound treatment. It counts as functional, organism-based. In outline: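 SR-144528 given at 3 mg/kg ip 30 min before the oral test dose (10 mg/kg) in the rodent monoiodoacetic acid osteoarthritic knee pain model.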

Data set [11] has as its system Rattus norvegicus. Description: Analgesic activity in monoiodoacetic acid rat model of osteoarthritic pain assessed as decrease in pain at 10 mg/kg, po measured after 29 days relative to control. It counts as functional, organism-based. Set-up: dose 10 mg/kg.
The test system of data set [12] is Rattus norvegicus. Kind of data set: Hepatic clearance in Sprague-Dawley rat at 1 mg/kg, iv. It counts as ADME, organism-based, Liver. Set-up: dose 1 mg/kg, route intravenous. The following applies: in vivo. In outline: (§1)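 Male Sprague–Dawley rats dosed 1 mg/kg iv and 1 mg/kg po; plasma pharmacokinetic parameters derived from the iv and oral arms.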
Data set [13] in a line: Volume of distribution in Sprague-Dawley rat at 1 mg/kg, iv. It counts as ADME, organism-based. Set-up: dose 1 mg/kg, route intravenous. The note with it: in vivo. In outline:
as §1

Data set [14] can be described thus: Oral bioavailability in Sprague-Dawley rat at 1 mg/kg. The following applies: in vivo. It counts as ADME, organism-based. The procedure, abridged:
as §1

Another data set concerns the target Cytochrome P450 2D6 (Homo sapiens, UniProt P10635). Description: Inhibition of CYP2D6. It counts as ADME.
A short description of data set [15]: (§2) Binding affinity to 5HT1. The arrangement: species or system Homo sapiens.
The target of data set [16] is Voltage-gated inwardly rectifying potassium channel KCNH2 (Homo sapiens, UniProt Q12809). Kind of data set: Displacement of [3H]dofetilide from human Erg expressed in human HEK293 cells. The format is cell-based. In outline: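 hERG affinity measured by [3H]-dofetilide displacement from hERG channels stably expressed in HEK293 cells.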
Sequence of Voltage-gated inwardly rectifying potassium channel KCNH2 (Q12809 whole entry): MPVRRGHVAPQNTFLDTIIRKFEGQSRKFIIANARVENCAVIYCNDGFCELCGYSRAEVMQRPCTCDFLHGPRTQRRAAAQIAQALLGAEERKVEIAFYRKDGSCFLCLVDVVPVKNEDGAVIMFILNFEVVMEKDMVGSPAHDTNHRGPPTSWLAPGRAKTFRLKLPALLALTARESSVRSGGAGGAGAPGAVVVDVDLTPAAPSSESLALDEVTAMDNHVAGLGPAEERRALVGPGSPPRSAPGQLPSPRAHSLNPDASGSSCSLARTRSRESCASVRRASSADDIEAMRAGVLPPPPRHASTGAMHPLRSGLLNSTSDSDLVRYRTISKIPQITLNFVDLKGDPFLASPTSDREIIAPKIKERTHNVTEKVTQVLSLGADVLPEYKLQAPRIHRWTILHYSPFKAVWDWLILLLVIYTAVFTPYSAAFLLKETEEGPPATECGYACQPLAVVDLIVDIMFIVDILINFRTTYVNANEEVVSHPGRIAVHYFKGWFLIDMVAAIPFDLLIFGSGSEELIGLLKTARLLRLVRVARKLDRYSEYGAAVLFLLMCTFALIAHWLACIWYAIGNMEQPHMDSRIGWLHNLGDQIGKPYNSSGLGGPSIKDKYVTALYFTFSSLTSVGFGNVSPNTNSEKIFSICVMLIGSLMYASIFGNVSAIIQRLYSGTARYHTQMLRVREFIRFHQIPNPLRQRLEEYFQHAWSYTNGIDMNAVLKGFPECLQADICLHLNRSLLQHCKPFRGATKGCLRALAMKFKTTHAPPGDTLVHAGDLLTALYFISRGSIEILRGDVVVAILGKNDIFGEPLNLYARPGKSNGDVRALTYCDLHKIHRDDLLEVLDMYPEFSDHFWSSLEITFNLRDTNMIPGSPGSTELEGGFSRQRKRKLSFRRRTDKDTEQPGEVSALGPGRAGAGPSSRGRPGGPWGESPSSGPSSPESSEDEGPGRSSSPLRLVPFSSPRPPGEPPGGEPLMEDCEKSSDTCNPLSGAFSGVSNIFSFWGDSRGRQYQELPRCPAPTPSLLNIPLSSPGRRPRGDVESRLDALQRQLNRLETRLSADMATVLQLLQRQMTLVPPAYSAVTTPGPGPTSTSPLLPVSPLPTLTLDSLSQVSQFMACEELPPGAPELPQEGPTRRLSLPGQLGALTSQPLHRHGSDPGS
The target in data set [17] is T3, Cannabinoid receptor 2 (Rattus norvegicus, UniProt Q9QZN9).
T3 sequence (Q9QZN9 whole entry): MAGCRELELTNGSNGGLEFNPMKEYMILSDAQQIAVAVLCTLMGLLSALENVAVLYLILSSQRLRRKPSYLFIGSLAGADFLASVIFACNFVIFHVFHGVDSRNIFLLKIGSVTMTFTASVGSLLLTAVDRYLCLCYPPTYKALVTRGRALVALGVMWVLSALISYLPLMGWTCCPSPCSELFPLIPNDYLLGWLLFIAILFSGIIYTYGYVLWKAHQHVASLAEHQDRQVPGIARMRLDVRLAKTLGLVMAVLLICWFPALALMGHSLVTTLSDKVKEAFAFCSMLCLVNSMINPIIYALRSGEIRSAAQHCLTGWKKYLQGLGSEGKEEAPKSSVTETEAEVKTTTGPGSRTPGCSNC
Kind of data set: Displacement of [3H]-CP-55,940 from rat CB2 receptor expressed in CHO cells. The format is cell-based. For orientation: Displacement assays read how much labelled ligand stays bound in the presence of the test substance.

The nature of data set [18]: Solubility of the compound in simulated gastrointestinal fluid at pH 6.8. The format is physicochemical. In outline: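 Solubility determined in simulated GI fluid at pH 6.8.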
The target of data set [19] is T1, Cannabinoid receptor 2. Kind of data set: Displacement of [3H]-CP-55,940 from human CB2 receptor expressed in CHO cells. The format is cell-based.
The nature of data set [20]: Lipophilicity, log P of the compound. The format is physicochemical. The following applies: octanol/water.
The species entered for data set [21] is Homo sapiens. Description: Selectivity ratio of EC50 for human CB1 receptor to EC50 for human CB2 receptor.
A short description of data set [22]: Ratio of drug uptake in brain to plasma of Sprague-Dawley rat. The format is ADME. The note with it: read-out: BPR.
Data set [23] is described as follows: Aqueous solubility of the compound at pH 7. It counts as physicochemical. The following applies: buffer.
In the next data set the target is cytochrome P450 (Homo sapiens, UniProt P04798+P05177+P05181+P08684+P10632+P10635+P11509+P11712+P13584+P20813+P20815+P20853+P24462+P24903+P33260+P33261+P51589+P78329+P98187+Q02928+Q08477+Q16678+Q16696+Q5TCH4+Q6VVX0+Q7Z449+Q8TAV3+Q96SQ9+Q9HB55). Description: Inhibition of cytochrome P450. It counts as ADME.
The species named for data set [24] is Homo sapiens. The description is as §2.
Data set [25] relates to Rattus norvegicus. Description: Induction of hypothermia in monoiodoacetic acid rat model of osteoarthritic pain at 0.5 mg/kg, ip. It counts as organism-based. Set-up: dose 0.5 mg/kg, route intraperitoneal. The note with it: in vivo. In outline:
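Rats given the non-selective cannabinoid agonist (positive control) at 0.5 mg/kg ip. Body temperature drop was the read-out, used as an in vivo marker of central CB1 receptor activation.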

Sequence of Cytochrome P450 2D6 (P10635 whole entry): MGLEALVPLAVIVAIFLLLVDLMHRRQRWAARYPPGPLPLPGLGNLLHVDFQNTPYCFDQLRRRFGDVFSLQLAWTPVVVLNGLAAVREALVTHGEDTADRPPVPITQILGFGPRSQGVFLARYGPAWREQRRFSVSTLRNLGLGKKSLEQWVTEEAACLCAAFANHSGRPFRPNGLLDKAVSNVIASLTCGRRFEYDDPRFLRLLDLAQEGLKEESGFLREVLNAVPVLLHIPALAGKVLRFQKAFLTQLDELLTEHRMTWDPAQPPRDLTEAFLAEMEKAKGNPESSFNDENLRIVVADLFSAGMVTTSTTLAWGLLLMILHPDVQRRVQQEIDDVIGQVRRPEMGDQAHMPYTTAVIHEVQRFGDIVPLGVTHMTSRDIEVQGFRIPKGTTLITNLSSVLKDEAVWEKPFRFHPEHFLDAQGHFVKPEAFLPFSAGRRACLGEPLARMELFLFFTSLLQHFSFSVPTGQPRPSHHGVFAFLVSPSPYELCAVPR

With `O=C(O)Cc1ccccc1Nc1c(Cl)cccc1Cl`, the outcome in the data set on Rattus norvegicus [1] was Active.

As usually defined, the EC50 is the concentration at which the effect is half-maximal. One may read the pKa as the negative logarithm of the acid dissociation constant. A higher pKa goes with a weaker acid or stronger base. In general, Vd refers to the apparent volume that relates the amount in the body to the concentration in plasma or blood. Low values mean confinement near the circulation, high ones extensive tissue distribution. As a reminder, the bioavailability is the share of a dose that reaches the circulation, judged against a reference dose that is usually intravenous. By IC50 is commonly meant the concentration needed to halve the response being measured. Low values mean higher potency, high ones lower potency. What is called Ki is a measure of affinity in units of concentration, obtained from inhibition or displacement. The solubility is how much of the substance goes into solution per volume. Read a high solubility as a readily soluble substance. The term logP denotes the decadic logarithm of the partition coefficient of the neutral form, usually between octanol and water. On to `CCN1CCN(c2nc(C)nc3sc(-c4ccccc4)cc23)CC1`, for which the EC50 at Cannabinoid receptor 2 [2] was 24.8 nM; on Cannabinoid receptor 1 [5], 2600 nM. Also, the Efficacy on Cannabinoid receptor 2 [3] came out at 84.5%; at Cannabinoid receptor 1 [4], 73.6%. This compound displayed a pKa in data set [6] of 7.5. The metabolised at 0.5 h, 4 µM in data set [7] was determined as 97%; in [8], 94%; in data set [9], 73%. Further, in the data set with Rattus norvegicus [10], the outcome was inactive. Besides, in the data set with Rattus norvegicus [11], the outcome was Active. Moreover, the CLH in the data set with Rattus norvegicus [12] was found to be 90 mL/min/kg. Also, the volume of distribution (Vd) in [13] was determined as 10 L/kg. Besides, the bioavailability in [14] came out at 91%. For the same compound, the IC50 was 3000 nM on Cytochrome P450 2D6 and > 10000 nM in data set [16]. Moreover, the values for the Ki (in data set [15]; at Cannabinoid receptor 2 [17]; at Cannabinoid receptor 2 [19]) were 1000 nM, 16 nM and 82 nM, respectively. Moreover, the solubility in [18] was > 200 µM. The logP in data set [20] was determined as 3.7. In addition, the Ratio EC50 in the data set listed under Homo sapiens [21] came out at 104.

For the compound `CCN1CCN(c2nc(C)nc3c2nc(-c2ccccc2Cl)n3C)CC1`, the Kp in [22] was found to be 1. Also, in [23], the solubility was > 2000 µg/mL. Further, the IC50 against cytochrome P450 was > 10000 nM. In addition, the outcome in the data set listed under Homo sapiens [24] was Active. This compound also had a logP in data set [20] of 3.1.

Take `CCCCCCC(C)(C)c1ccc([C@@H]2C[C@H](O)CC[C@H]2CCCO)c(O)c1` [CP-55940]: in the data set on Rattus norvegicus [25], the Activity entry is recorded as “Toxic”.

For the compound `COC(=O)NCCn1c(-c2ccccc2Cl)nc2c(N3CCN(C)CC3)nc(C)nc21`, the values for the EC50 at Cannabinoid receptor 2 [2] and on Cannabinoid receptor 1 [5] were 47.5 nM and > 100000 nM, respectively. The Efficacy at Cannabinoid receptor 2 [3] was found to be 79.5%. Further, the figures for the metabolised at 0.5 h, 4 µM in data set [7], in [8] and in [9] were 62%, 25% and 14%, respectively. For the same compound, in the data set listed under Homo sapiens [21], the Ratio EC50 is > 2110.

For the compound `Cc1nc(N2CCC(C)CC2)c2cc(-c3ccccc3)sc2n1`, the concentration for a half-maximal effect (EC50) is 199 nM on Cannabinoid receptor 2 [2] and > 100000 nM at Cannabinoid receptor 1 [5]. Moreover, the Efficacy at Cannabinoid receptor 2 [3] was found to be 85.3%. Besides, the metabolised at 0.5 h, 4 µM in data set [7] was determined as 75%; in [8] it was 93%; in data set [9], 49%. Moreover, the Ratio EC50 in the data set listed under Homo sapiens [21] was > 502.

Turning to `CC(=O)N1CCN(c2nc(C)nc3sc(-c4ccccc4)cc23)CC1`, the results for the EC50 on Cannabinoid receptor 2 [2] and at Cannabinoid receptor 1 [5] were 184 nM and > 100000 nM, respectively. The Efficacy at Cannabinoid receptor 2 [3] was found to be 95.4%. Further, the results for the metabolised at 0.5 h, 4 µM in [7], in data set [8] and in [9] were 62%, 28% and 25%, respectively. In addition, in data set [18], the solubility was 41 µM (≈ 14.5 µg/mL). In addition, the Ratio EC50 in the data set filed under Homo sapiens [21] is > 543.

Take `Cc1nc(N2CCN(C)CC2)c2cc(-c3ccccc3)sc2n1`: the EC50 at Cannabinoid receptor 2 [2] amounted to 44.4 nM; at Cannabinoid receptor 1 [5] it was 5910 nM. Moreover, the Efficacy was 90.6% on Cannabinoid receptor 2 [3] and 70.9% on Cannabinoid receptor 1 [4]. Moreover, the metabolised at 0.5 h, 4 µM in data set [7] was determined as 97%; in [8], 95%; in data set [9], 56%. Also, the Ratio EC50 in the data set listed under Homo sapiens [21] was 133.
